Source: ChEMBL document CHEMBL4007469, “Design and synthesis of dalbergin analogues and evaluation of anti-osteoporotic activity” (Bioorg Med Chem Lett, 2017)
Calls of active or inactive are those of the source. The rule behind the calls is not given here.

Key:
[1] = system: Mus musculus; test: Anti-osteoporotic activity in ovariectomized postmenopausal Balb/c mouse model assessed as decrease in RANKL mRNA expression at 1 mg/kg, po qd via gavage for 6 weeks by RT-PCR method; format: functional, organism-based
How it was run: (§1)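 Eight-week-old female Balb/c mice, ovariectomized and left 6 weeks for osteopenia to develop; groups sham+vehicle, OVx+vehicle, OVx+1.0 mg/kg/day, dosed once daily by oral gavage for 6 weeks in gum acacia/distilled water vehicle. Mice kept at 21°C, 12 h light/dark, chow and water ad libitum. Femoral bone mRNA or serum measured after sacrifice; mean ± SE versus OVx group.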

[2] = system: Mus musculus; test: Anti-osteoporotic activity in ovariectomized postmenopausal Balb/c mouse model assessed as mineral apposition rate at 1 mg/kg, po qd via gavage for 6 weeks by fluorochromes tetracycline and calcein labeling based histomorphometric analysis (reference value: 0.099 +/- 0.01 umeter/day); format: functional
[3] = system: Mus musculus; test: Osteogenic activity in Balb/c mouse drill-hole fracture model assessed as structure model index at 1 mg/kg, po qd via gavage for 21 days by micro-CT method (reference value: 2.585 +/- 0.387)
[4] = Induction of osteoblast differentiation in mouse calvarial cells assessed as compound concentration required for maximum increase in ALP activity using PNPP as substrate after 48 hrs; format: functional, Calvarial cell
[5] = system: Calvarial cell; test: Induction of mineralization in mouse calvarial cells assessed as calcium nodule formation at Emax incubated for 12 days by alizarin red-S staining based spectrophotometric method; format: functional
How it was run: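 Primary mouse calvarial osteoblasts treated with or without compound for 12 days, fixed in 4% formaldehyde, stained with alizarin red-S, and the stain extracted and quantified by the acetic acid method.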

[6] = system: Mus musculus; test: Osteogenic activity in Balb/c mouse drill-hole fracture model assessed as increase in aggrecan mRNA level at 1 mg/kg, po qd via gavage for 21 days by RT-PCR method
[7] = system: Mus musculus; test: Anti-osteoporotic activity in ovariectomized postmenopausal Balb/c mouse model assessed as improvement in micro-artchitectural parameter in vertebrae by measuring trabecular number at 1 mg/kg, po qd via gavage for 6 weeks by micro CT-scan analysis (reference value: 2.24 +/- 0.16 /millimeter); format: functional
How it was run: (§2)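 Female Balb/c mice, 8 weeks old, ovariectomized, 6 weeks osteopenia development, then 1.0 mg/kg/day or gum acacia vehicle by oral gavage once daily for 6 weeks (sham, OVx and treated groups). Bones collected after sacrifice for micro-CT of trabecular microarchitecture (BV/TV, Tb.N, Tb.Th, Tb.Sp, SMI) and biomechanical testing of femur and vertebrae (energy, stiffness); mean ± SE versus OVx.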

[8] = Induction of mineralization in mouse calvarial cells assessed as increase in COL1 mRNA expression at 1 pM after 24 hrs by qRT-PCR method relative to control; format: functional, Calvarial cell
How it was run: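 Mouse calvarial osteoblasts exposed to 1 pM for 24 h; BMP2, RunX2 and COL1 mRNA by quantitative PCR with GAPDH as internal control. Mean ± SE of three independent experiments versus untreated cells.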

[9] = system: Mus musculus; test: Anti-osteoporotic activity in ovariectomized postmenopausal Balb/c mouse model assessed as increase in COL1 gene expression in femur bone at 1 mg/kg, po qd via gavage for 6 weeks by RT-PCR method; format: functional, organism-based; how it was run: as §1
[10] = system: Mus musculus; test: In vivo induction of osteogenesis in Balb/c mouse assessed as increase in COL1 mRNA level in calvaria at 1 mg/kg/day, sc over calvarial surface for 5 consecutive days by RT-PCR method relative to control; format: functional
How it was run: (§3)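 Three-week-old Balb/c mice (3 per group) injected subcutaneously over the calvarial surface daily for 5 consecutive days at 0.1, 0.5, 1 and 5 mg/kg/day. Calvaria fixed in 4% formaldehyde, paraffin-embedded, H&E-stained; tetracycline and calcein (20 mg/kg each, ip) given for MAR/BFR histomorphometry; calvarial mRNA by RT-PCR. Mean ± SE, three independent experiments, versus untreated.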

[11] = system: Mus musculus; test: Anti-osteoporotic activity in ovariectomized postmenopausal Balb/c mouse model assessed as decrease in TRAP mRNA expression at 1 mg/kg, po qd via gavage for 6 weeks by RT-PCR method; format: functional, organism-based; how it was run: as §1
[12] = system: Mus musculus; test: Osteogenic activity in Balb/c mouse drill-hole fracture model assessed as increase in BMP4 mRNA level at 1 mg/kg, po qd via gavage for 21 days by RT-PCR method
[13] = system: Mus musculus; test: Osteogenic activity in Balb/c mouse drill-hole fracture model assessed as bone volume fraction at 1 mg/kg, po qd via gavage for 21 days by micro-CT method (reference value: 32.924 +/- 3.806%)
[14] = system: Mus musculus; test: Anti-osteoporotic activity in ovariectomized postmenopausal Balb/c mouse model assessed as vertebrae compressive strength by measuring energy at 1 mg/kg, po qd via gavage for 6 weeks by micro CT-scan analysis (reference value: 224.75 +/- 1.06 mJ); format: functional; how it was run: as §2
[15] = system: Mus musculus; test: Anti-osteoporotic activity in ovariectomized postmenopausal Balb/c mouse model assessed as increase in OCN gene expression in femur bone at 1 mg/kg, po qd via gavage for 6 weeks by RT-PCR method; format: functional, organism-based; how it was run: as §1
[16] = system: Mus musculus; test: Anti-osteoporotic activity in ovariectomized postmenopausal Balb/c mouse model assessed as micro-artchitectural parameter in vertebrae by measuring bone volume fraction at 1 mg/kg, po qd via gavage for 6 weeks by micro CT-scan analysis (reference value: 13.92 +/-1.66%); format: functional; how it was run: as §2
[17] = system: Mus musculus; test: Anti-osteoporotic activity in ovariectomized postmenopausal Balb/c mouse model assessed as femur bone breaking strength by measuring energy at 1 mg/kg, po qd via gavage for 6 weeks by micro CT-scan analysis (reference value: 2.6 +/- 0.18 mJ); format: functional; how it was run: as §2
[18] = system: Mus musculus; test: Anti-osteoporotic activity in ovariectomized postmenopausal Balb/c mouse model assessed as improvement in micro-artchitectural parameter in vertebrae by measuring trabecular separation at 1 mg/kg, po qd via gavage for 6 weeks by micro CT-scan analysis (reference value: 0.288 +/- 0.021 millimeter); format: functional; how it was run: as §2
[19] = system: Mus musculus; test: Estrogenic effect in uterine of ovariectomized postmenopausal Balb/c mouse model assessed as uterine weight at 1 mg/kg, po qd via gavage for 6 weeks (reference value: 0.025 +/- 0.02 mg); format: ADME, organism-based; conditions: in vivo, 1008 h
[20] = system: Mus musculus; test: Estrogenic effect in uterine of ovariectomized postmenopausal Balb/c mouse model assessed as luminal epithelial height at 1 mg/kg, po qd via gavage for 6 weeks (reference value: 0.55 +/- 0.03 umeter); format: ADME, organism-based; conditions: in vivo, 1008 h
[21] = system: Mus musculus; test: Osteogenic activity in Balb/c mouse drill-hole fracture model assessed as increase in OCN mRNA level at 1 mg/kg, po qd via gavage for 21 days by RT-PCR method relative to control
[22] = system: Mus musculus; test: In vivo induction of osteogenesis in Balb/c mouse assessed as increase in mineral appositional rate in calvaria at 0.1 to 1 mg/kg/day, sc over calvarial surface for 5 consecutive days by fluorochromes tetracycline and calcein labeling based histomorphometric analysis; format: functional, organism-based; how it was run: as §3
[23] = Induction of osteoblast differentiation in mouse calvarial cells assessed as increase in ALP activity using PNPP as substrate after 48 hrs; format: functional, cell-based; conditions: Calvarial cell

COc1cc2oc(=O)cc(-c3ccccc3)c2cc1OCCCCCN1CCN(C)CC1
Activity [1]: Active | Activity [2]: 0.177 micrometer/day | Activity_index [3]: 0.496 | Concentration giving maximal ALP increase [4]: 1 pM | Activity [5]: Active | Activity [6]: Active | Activity [7]: 4.63 /millimeter | fold change (FC) [8]: 6 | Activity [9]: Active | fold change (FC) [10]: 4 | Activity [11]: Active | Activity [12]: Active | Activity [13]: 44.359% | Activity [14]: 262.55 mJ | Activity [15]: Active | Activity [16]: 23.43% | Activity [17]: 4.55 mJ | Activity [18]: 0.167 mm | Activity [19]: 0.032 mg | Activity [20]: 0.66 um | fold change (FC) [21]: 6 | Activity [22]: Active | EC50 [23]: 2300 nM
